Assay [1] deals with MYC transcriptional activity. Description: MYC luciferase reporter assay in HEK293T cells. The assay is classed as cell-based, human. The note with it: for activity in MYC luciferase reporter assay: dose response, Table S4. An outline of the steps: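 HEK293T cells (DMEM, 10% FBS) seeded at 35,000/well and transfected with Lipofectamine 2000 (complexes formed 25 min at room temperature). Reporter: firefly luciferase driven by TATA box plus tandem E-box repeats; negative control lacked response elements. Cells treated with DMSO or test compound (50 μM screen, or dose series) for 24 h. Firefly and Renilla read; blank subtracted, Firefly:Renilla calculated per well, then normalised to vehicle. n=3.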

Another assay deals with endogenous c-MYC (Homo sapiens, UniProt P01106). The experiment in a line: EN4-alkyne-4 enrichment of endogenous MYC in cells. The class given is cell-based. The note with it: 231MFP cells, 50 μM, 4 h, in situ. An outline of the steps: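 231MFP cells at 70% confluency exposed in situ to DMSO or 50 μM alkyne probe for 4 h. Cells lysed by sonication and lysates normalised to 3.2 mg/mL. Probe-labelled proteins conjugated by CuAAC and pulled down. c-MYC in the pulldown detected by blotting; input c-MYC and vinculin also shown. n=3 biological replicates, quantified.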
Chain of endogenous c-MYC (P01106 16-454): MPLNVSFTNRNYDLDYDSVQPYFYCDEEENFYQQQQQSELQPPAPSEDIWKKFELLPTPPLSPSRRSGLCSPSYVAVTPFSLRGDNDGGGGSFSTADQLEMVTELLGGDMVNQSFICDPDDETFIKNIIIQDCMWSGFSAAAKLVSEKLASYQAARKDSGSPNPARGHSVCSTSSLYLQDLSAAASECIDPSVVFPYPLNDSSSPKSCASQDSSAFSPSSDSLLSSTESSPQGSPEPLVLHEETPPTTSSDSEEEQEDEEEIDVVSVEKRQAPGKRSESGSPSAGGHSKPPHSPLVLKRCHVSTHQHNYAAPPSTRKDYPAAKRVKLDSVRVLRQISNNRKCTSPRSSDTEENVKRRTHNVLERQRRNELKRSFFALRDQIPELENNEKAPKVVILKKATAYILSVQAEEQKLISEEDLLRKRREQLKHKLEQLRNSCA

Another assay has as its system MIZ1 or ZBTB17. Description: MIZ1/ZBTB17 level with EN4 treatment. The assay is classed as cell-based. The note with it: Fig. S3f.
For the next assay, the target named is MYC (Homo sapiens, UniProt P01106). Description: Cellular thermal shift assay. The assay is classed as cell-based. The note with it: 231MFP cells, 50 μM, 2 h. In outline: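 231MFP cells (L15, 10% FBS, 37 °C, 0% CO2) at 80% confluence were exposed to test compound or DMSO at 50 μM for 120 min. They were then resuspended in PBS with protease inhibitors, still containing compound or DMSO, and heated for 3 min at eight temperatures (37.0–58.0 °C). After 3 min at 25 °C, cells were freeze-thaw lysed and spun at 20,000 g. Soluble c-MYC, MAX and GAPDH were measured by Western blot densitometry, relative to DMSO.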
Chain of MYC (P01106 16-454): as above

The target of assay [2] is purified recombinant human MYC/MAX complex (Homo sapiens, UniProt P01106). Description: MYC/MAX in vitro DNA binding to E-box consensus sequence. The assay is classed as biochemical. An outline of the steps: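 Human full-length c-MYC (0.2 μg) was pre-incubated for 30 min at 37 °C with DMSO or test compound diluted from 50 mM DMSO stock into dPBS. MAX (0.2 μg) was then added, and the mixture was transferred to wells coated with the E-box consensus sequence for 1 h binding. Bound complex was detected with primary and secondary antibodies following a commercial transcription-factor kit protocol. IC50 was derived from the dose-response.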
Chain of purified recombinant human MYC/MAX complex (P01106 16-454, one chain of several): as the sequence (P01106 16-454) above

Assay [3] has as its system MYC-transformed mammary epithelial MCF10A cells. Description: Serum-free cell survival, MYC-expressing MCF10A. The class given is cell-based, human. The note with it: 48 h. An outline of the steps: (§1)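 MCF10A parental or MYC-overexpressing cells (maintained in DMEM/F12K with 5% horse serum, EGF, cholera toxin, insulin and hydrocortisone) seeded at 40,000/well and allowed to adhere overnight. Treated with DMSO or test compound in serum-free medium for 48 h. Fixed and stained with formalin/Hoechst 33342, then imaged. Survival normalised to the DMSO control of each line set to 1; unpaired two-tailed t-test.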

The test system of another assay is parental MCF10A cells. The experiment in a line: Serum-free cell survival, parental MCF10A. The assay is classed as cell-based, human. The note with it: 48 h. An outline of the steps: as §1
The target in another assay is pure human c-JUN protein (Homo sapiens, UniProt P05412). Description: Gel-based ABPP with pure JUN protein. The class given is binding. The note with it: Fig. S3b. An outline of the steps: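 Recombinant pure human c-JUN (0.1 μg) was pretreated with DMSO or test compound in 25 μl PBS for 1 h at 37 °C. It was then labeled with 200 nM IA-rhodamine for 1 h at room temperature. Samples were denatured in reducing Laemmli buffer at 90 °C for 5 min, separated on 4–20% SDS/PAGE gels, fixed, and read by in-gel fluorescence.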
Chain of pure human c-JUN protein (P05412 whole entry): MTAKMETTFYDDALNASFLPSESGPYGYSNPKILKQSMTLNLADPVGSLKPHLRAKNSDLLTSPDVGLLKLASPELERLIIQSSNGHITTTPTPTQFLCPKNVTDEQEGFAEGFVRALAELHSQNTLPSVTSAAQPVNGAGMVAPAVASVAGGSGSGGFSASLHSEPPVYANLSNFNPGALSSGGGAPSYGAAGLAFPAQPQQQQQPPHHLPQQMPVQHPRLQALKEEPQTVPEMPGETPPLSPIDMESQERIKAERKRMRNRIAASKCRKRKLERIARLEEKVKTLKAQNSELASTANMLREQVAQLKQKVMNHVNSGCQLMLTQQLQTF

Assay [4] concerns 231MFP breast cancer cells. The experiment in a line: 231MFP cell proliferation. The class given is cell-based, human. The note with it: 50 μM, daily treatment, 72 h. In outline: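 231MFP cells (L15, 10% FBS, 37 °C, 0% CO2) seeded at 15,000/well in serum-containing L-15. Treated the next day with DMSO or test compound, with media and compound replaced daily for 72 h. Wells fixed and stained with 10% formalin plus Hoechst 33342 for 15 min at room temperature in the dark, washed and imaged. Reported as percent proliferation versus DMSO; unpaired two-tailed t-test.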

Assay [5] addresses C171Y mutant MYC protein (with MAX) (Homo sapiens, UniProt P01106, C186Y). The experiment in a line: MYC/MAX in vitro DNA binding with C171Y mutant MYC. The class given is biochemical. The note with it: 50 μM. An outline of the steps:
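Plate-based assay adapted from a c-Myc transcription factor kit. Test compound (50 μM; diluted from 50 mM DMSO stock into dPBS) or DMSO pre-incubated with 0.2 μg pure full-length wild-type or C171Y MYC for 30 min at 37 °C. Then 0.2 μg MAX added and the mixture bound to wells coated with the E-box consensus sequence for 1 h. Bound complex detected with primary and secondary antibodies.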

The test system of a further assay is MYC target genes. Description: RNA sequencing of EN4-treated 231MFP cells. The class given is cell-based, human. The note with it: 50 μM, 24 h. In outline: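 231MFP cells seeded in 6 cm dishes and treated with DMSO or 50 μM test compound for 24 h before RNA sequencing. Transcript changes reported as log₂ fold change of treated versus DMSO controls.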
In another assay the target is MAX (Homo sapiens, UniProt P61244). Description: Cellular thermal shift assay. The assay is classed as cell-based. The note with it: 231MFP cells, 50 μM, 2 h. An outline of the steps: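 231MFP cells at 80% confluence treated with DMSO or 50 μM test compound for 120 min, then resuspended in PBS with protease inhibitors and compound or DMSO kept present. Aliquots heated 3 min at eight temperatures (37.0–58.0 °C), held 3 min at 25 °C, lysed by three liquid-nitrogen freeze-thaw cycles and spun 20,000 g, 20 min, 4 °C. Soluble MAX measured by Western blot with GAPDH as loading control; band intensity quantified.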
Chain of MAX (P01106 16-454 partner limits assumed): as the sequence (P01106 16-454) above
Chain of MAX (P61244 whole entry): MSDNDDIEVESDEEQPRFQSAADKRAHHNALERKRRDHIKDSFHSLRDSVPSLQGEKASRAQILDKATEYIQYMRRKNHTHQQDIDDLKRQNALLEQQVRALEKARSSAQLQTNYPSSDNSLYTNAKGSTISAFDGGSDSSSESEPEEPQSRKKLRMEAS

The test system of assay [6] is MYC transcriptional activity. The experiment in a line: MYC luciferase reporter upon JUN knockdown. The class given is cell-based, human. The note with it: HEK293T, siJUN, 24 h.
In assay [7] the test system is 231MFP breast tumor xenograft. Description: 231MFP tumor xenograft study. The class given is in vivo. The note with it: 50 mg/kg ip once per day, started 14 days after implantation, SCID mice. An outline of the steps: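 Female C.B17 SCID mice (6–8 weeks) received 1 × 10⁶ 231MFP cells subcutaneously in the flank, suspended in serum-free medium. From 2 weeks after implantation, vehicle (18:1:1 PBS/ethanol/PEG40) or 50 mg/kg test compound was given ip once daily. Tumour size measured weekly by calipers; unpaired two-tailed t-test.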

The target in a further assay is pure human MYC protein (Homo sapiens, UniProt P01106). The experiment in a line: Gel-based ABPP with pure MYC protein. The note with it: pre-incubation 30 min 37°C, then EN4-alkyne-2 50 μM 2 h. The assay is classed as binding. In outline: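 Pure human full-length MYC (0.3 μg in 50 μl PBS) pre-treated with DMSO or test compound for 30 min at 37 °C, then labelled with alkyne probe (50 μM) for 2 h at 37 °C. Rhodamine-azide (1 μM final) attached by CuAAC, 1 h at room temperature. Samples heated at 90 °C for 5 min in reducing Laemmli buffer, run on 4–20% gels, fixed, and read by in-gel fluorescence; silver stain used for loading.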
Chain of pure human MYC protein (P01106 16-454): as the sequence (P01106 16-454) above

In another assay the test system is C171Y FLAG-MYC. Description: MYC luciferase reporter in HEK293T cells expressing C171Y versus WT FLAG-MYC. The class given is cell-based, human. The note with it: 50 μM, 24 h. An outline of the steps: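 HEK293T cells seeded at 35,000/well and co-transfected with the MYC E-box luciferase reporter plus 1 μg/well FLAG-eGFP, FLAG-wild-type or FLAG-C171Y c-MYC plasmid (site-directed mutant), using Lipofectamine 2000 at 3:1 to DNA. Treated with DMSO or 50 μM test compound for 24 h. Blank-subtracted Firefly:Renilla expressed relative to DMSO set to 1; FLAG expression checked by Western blot.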

The test system of assay [8] is CDK2, CDC25A and MYC protein levels. Description: Western blotting of MYC transcriptional targets in 231MFP cells. The note with it: 50 μM, 36 h. The assay is classed as cell-based, human. In outline: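 231MFP cells treated with DMSO or 50 μM test compound for 36 h, with medium and treatment replenished at 24 h. CDK2, CDC25A and MYC levels measured by Western blot with vinculin as loading control. n=3 biological replicates; blots quantified; unpaired two-tailed t-test.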

The target of assay [9] is pure human MYC C171Y mutant protein (Homo sapiens, UniProt P01106, C186Y). The experiment in a line: Gel-based ABPP with pure C171Y mutant MYC protein. The assay is classed as binding. The note with it: 50 μM, 2 h, 37°C. An outline of the steps: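 Pure human wild-type and C171Y MYC (0.3 μg in 50 μl PBS) labelled directly with alkyne probe (50 μM) for 2 h at 37 °C. Rhodamine-azide (1 μM final) attached by CuAAC, 1 h at room temperature. Samples run on reducing SDS/PAGE (4–20% gels), fixed in acetic acid/ethanol, and imaged by in-gel rhodamine fluorescence; silver stain used for loading.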
Chain of pure human MYC C171Y mutant protein (P01106 16-454 C186Y): as the sequence (P01106 16-454) above, with C171Y counted along it

Where only a bound is given, the exact number is not on record here.

Chain of C171Y mutant MYC protein (with MAX) (P01106 16-454 C186Y): as the sequence (P01106 16-454) above, with C171Y counted along it

For `CCOc1ccc(Oc2ccccc2NC(=O)c2ccc(CNC(=O)CCl)cc2)cc1` [EN4–3, 4-((2-chloroacetamido)methyl)-N-(2-(4-ethoxyphenoxy)phenyl)benzamide], in assay [1] (HEK293T), the “activity in MYC luciferase reporter assay” value is “loss of activity”.

For `C#Cc1ccc(Oc2ccc(OCC)cc2)c(NC(=O)c2ccc(CNC(=O)C=C)cc2)c1` [EN4-alkyne-4, 4-(acrylamidomethyl)-N-(2-(4-ethoxyphenoxy)-5-ethynylphenyl)benzamide], on endogenous c-MYC, the “enrichment of endogenous c-MYC versus vehicle” value is on record as “significantly enriched endogenous c-MYC”. For the same molecule, the EC50 in assay [1] (Homo sapiens, HEK-293T, read-out: EC50 in MYC luciferase reporter assay) was 1.4 µM.

For `C=CC(=O)NCc1ccc(C(=O)Nc2ccccc2Oc2ccc(OCC)cc2)cc1` [EN4], in the assay on MIZ1 or ZBTB17, the “level of MYC binding partner MIZ1 or ZBTB17” value is recorded as “upregulation”. For the same molecule, the MYC thermal stability result at MYC is on record as “significantly reduced MYC thermal stability”. Further, in assay [2] (read-out: 50 % inhibitory concentration (IC50) for MYC/MAX binding to the E-box response element DNA consensus sequence, dose-response, Fig. 1d, pre-incubated with MYC 30 min before MAX), the IC50 was 6.7 µM. For the same molecule, the “cell survival of MYC-transformed MCF10A cells” value in assay [3] was “impaired the cell survival”. Besides, the “inhibition of MYC transcriptional activity in covalent ligand screen” value in [1] (50 μM, 24 h, HEK293T, Fig. 1b) was “strongest inhibition”. Further, the “cell survival of parental MCF10A cells” value with parental MCF10A cells was “but not parental MCF10A cells”. Moreover, at pure human c-JUN protein, the “competition against IA-rhodamine labeling of pure JUN” value is listed as “competition of EN4 against labeling of pure JUN protein”. In assay [4], this molecule came in with an inhibition of proliferation above 90%. For the same molecule, in assay [5], the “inhibition of MYC/MAX DNA binding with C171Y mutant compared to wild-type MYC” value was “significantly attenuated”. The “expression of direct MYC target genes and MYC-regulated gene targets” value with MYC target genes was “significantly downregulated”. Further, the MAX thermal stability result at MAX is given as “reduced the thermal stability”. For the same molecule, the “inhibition of MYC luciferase reporter activity upon JUN knockdown compared to control cells” value in assay [6] is recorded as “comparable inhibitory effects”. Also, the “tumor growth in vivo” value in [7] is reported as “significantly attenuated tumor growth”. Also, on pure human MYC protein, the “competition of EN4-alkyne-2 labeling of pure MYC” value was “displaced the labeling of EN4-alkyne-2”. Further, the “MYC inhibitory effect in cells expressing C171Y FLAG-MYC compared to WT FLAG-MYC” value with C171Y FLAG-MYC is given as “significantly attenuated”. Moreover, in assay [8], the MYC protein levels entry is listed as “substantially reduced”; the “protein levels of CDK2 and CDC25A” value was “significantly lowered”.

For the molecule `CCOc1ccc(Oc2ccccc2NC(=O)c2ccc(CNC(=O)/C=C/C(F)(F)F)cc2)cc1` [EN4–6, (E)-N-(2-(4-ethoxyphenoxy)phenyl)-4-((4,4,4-trifluorobut-2-enamido)methyl) benzamide], the “activity in MYC luciferase reporter assay” value in assay [1] (HEK293T) is “loss of activity”.

Regarding `C#CCOc1ccc(NC(=O)c2ccc(CNC(=O)C=C)cc2)c(Oc2ccc(OCC)cc2)c1` [EN4-alkyne-2, 4-(acrylamidomethyl)-N-(2-(4-ethoxyphenoxy)-4-(prop-2-yn-1-yloxy)phenyl) benzamide], in assay [9], the “probe labeling of C171Y mutant MYC compared to wild-type” value is reported as “labeling was not observed”.

As to `CCOc1ccc(Oc2ccccc2NC(=O)c2ccc(CNC(=O)CC)cc2)cc1` [EN4–18, N-(2-(4-ethoxyphenoxy)phenyl)-4-(propionamidomethyl)benzamide], the “inhibition of MYC/MAX DNA binding in vitro” value in assay [2] (Fig. S4) is on record as “significantly inhibits MYC/MAX DNA binding”. The “activity in MYC luciferase reporter assay” value in assay [1] (HEK293T) is given as “inhibited MYC luciferase reporter activity”.
